Data: ChEMBL document CHEMBL1142576, “New bioactive clerodane diterpenoids from the bark of Casearia grewiifolia” (J Nat Prod, 2005)
Converted amounts (≈) assume the structure as drawn.

Legend:
KB = experiment: Cytotoxicity against human KB cells; format: functional, cell-based
Summary of the method: (§1)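 Human cancer cell lines: epidermoid carcinoma KB, breast cancer BC1 and small cell lung cancer NCI-H187. Colorimetric cytotoxicity method of Skehan and co-workers, with ellipticine as reference.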

[1] = test system: Mycobacterium tuberculosis; experiment: Antimycobacterial activity against Mycobacterium tuberculosis H37Ra by Alamar blue assay; format: functional
Summary of the method: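 Microplate Alamar Blue Assay (MABA) against strain H37Ra, with isoniazid and kanamycin sulfate as positive-control drugs.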

NCI-H187 = experiment: Cytotoxicity against human NCI-H187 cells; format: functional, cell-based; summary of the method: as §1
[2] = Cytotoxicity against human BC1 cells; format: functional, cell-based; summary of the method: as §1
Plasmodium falciparum = experiment: Antimalarial activity against Plasmodium falciparum K1 by [3H]hypoxanthine uptake; format: functional, organism-based
Summary of the method: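 P. falciparum K1 (multidrug-resistant strain) kept in culture after Trager and Jensen; in vitro microculture radioisotope assay per Desjardins. Parasite growth read as [3H]-hypoxanthine uptake; IC50 = concentration giving 50% reduction in growth. Artemisinin as positive control.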

Row | SMILES | IC50 (KB) | MIC [1] | IC50 (NCI-H187) | IC50 [2] | IC50 (Plasmodium falciparum)
1 | C=CC(=C)CC[C@]1(C)[C@H]2C[C@H](OC(=O)C(C)CC)C=C3[C@H](OC(C)=O)O[C@H](OC(C)=O)[C@@]32[C@H](OC)C[C@@H]1C (relative stereo) | 7.6 µg/mL (≈ 14.3 µM) | 12.5 µg/mL (≈ 23.5 µM) | 0.8 µg/mL (≈ 1.5 µM) | 4 µg/mL (≈ 7.51 µM) | 3.2 µg/mL (≈ 6.01 µM)
2 | C=CC(=C)CC[C@]1(C)[C@H]2C[C@H](OC(=O)C(C)CC)C=C3[C@H](OC(C)=O)O[C@H](OC(C)=O)[C@@]32[C@H](O)C[C@@H]1C (relative stereo) | 2.8 µg/mL (≈ 5.4 µM) | 12.5 µg/mL (≈ 24.1 µM) | 5.3 µg/mL (≈ 10.2 µM) | 2.5 µg/mL (≈ 4.82 µM) | 3.1 µg/mL (≈ 5.98 µM)
3 | C=CC(=C)CC[C@]1(C)[C@H]2C[C@H](OC(=O)CC(C)C)C=C3[C@H](OC(C)=O)O[C@H](OC(C)=O)[C@@]32[C@H](OC)C[C@@H]1C (relative stereo) [CASEARGREWIIN A] | 8.7 µg/mL (≈ 16.3 µM) | 12.5 µg/mL (≈ 23.5 µM) | 0.9 µg/mL (≈ 1.69 µM) | 4.6 µg/mL (≈ 8.64 µM) | 2.9 µg/mL (≈ 5.44 µM)
4 | C=C/C(C)=C\C[C@]1(C)[C@H](C)[C@@H](OC(=O)/C=C/c2ccc(O)cc2)[C@H](O)[C@@]23C(=C[C@H](OC(=O)CCC)C[C@@H]12)[C@@H](OC(C)=O)O[C@H]3OC(C)=O (relative stereo) [CASEARGREWIIN B] | 2.3 µg/mL (≈ 3.45 µM) | 12.5 µg/mL (≈ 18.7 µM) | 1.5 µg/mL (≈ 2.25 µM) | 1.9 µg/mL (≈ 2.85 µM) | 2.4 µg/mL (≈ 3.6 µM)
5 | C=C/C(C)=C\C[C@]1(C)[C@H](C)[C@@H](OC(C)=O)[C@H](O)[C@@]23C(=C[C@H](OC(=O)CC(C)C)C[C@@H]12)[C@@H](OC(C)=O)O[C@H]3OC(C)=O (relative stereo) [CASEARGREWIIN C] | 1.9 µg/mL (≈ 3.29 µM) | 25 µg/mL (≈ 43.4 µM) | 0.3 µg/mL (≈ 0.52 µM) | 2 µg/mL (≈ 3.47 µM) | 3 µg/mL (≈ 5.2 µM)
6 | C[C@@H]1CC[C@H]2[C@@H](C)C(=O)O[C@@H]3O[C@@]4(C)CC[C@@H]1[C@]32OO4 [ARTEMISININ] | – | – | – | – | 0.001 µg/mL (≈ 0.00354 µM)
7 | C=C/C(C)=C\C[C@]1(C)[C@H](C)CC[C@@]23C(=C[C@H](O)C[C@@H]12)[C@@H](OC(C)=O)O[C@H]3OC(C)=O [CASEARGREWIIN D] | 1.3 µg/mL (≈ 3.11 µM) | 12.5 µg/mL (≈ 29.9 µM) | 1.5 µg/mL (≈ 3.58 µM) | 0.1 µg/mL (≈ 0.239 µM) | 3.3 µg/mL (≈ 7.88 µM)
8 | Cc1c2ccncc2c(C)c2c1[nH]c1ccccc12 [ELLIPTECINE] | – | – | – | 0.26 µg/mL (≈ 1.06 µM) | –
9 | NNC(=O)c1ccncc1 [ISONIAZID] | – | 0.05 µg/mL (≈ 0.365 µM) | – | – | –
10 | NC[C@H]1O[C@H](O[C@H]2[C@H](O)[C@@H](O[C@H]3O[C@H](CO)[C@@H](O)[C@H](N)[C@H]3O)[C@H](N)C[C@@H]2N)[C@H](O)[C@@H](O)[C@@H]1O.O=S(=O)(O)O [KANAMYCIN SULFATE] | – | 2.5 µg/mL | – | – | –
